# Assay results: publication PMC4394042 (Cell reports, 2015)
# Assays:
# [1] = tested on: Gli3FL to Gli3R processing; assay: Western blot of Gli3 processing in SAG-stimulated C3H10T1/2 cells; format: cell-based; conditions: SAG 100 nM 24 h; Egm 10 μM, FSK 30 μM
# In short: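 C3H10T1/2 cells were left unstimulated or stimulated with SAG (100 nM, 24 h), alone or with test compound (10 μM) or forskolin (30 μM). Whole-cell lysates were immunoblotted for full-length and repressor Gli3, with α-tubulin as loading control and infrared detection; n = 3.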
# [2] = tested on: Gli2FL nuclear accumulation; assay: Western blot of nuclear full length Gli2 in SAG-stimulated NIH3T3 cells; format: cell-based; conditions: SAG 100 nM 1.5 h; Egm 10 μM, FSK 30 μM
# In short: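 NIH3T3 cells were left unstimulated or stimulated with SAG (100 nM, 1.5 h), alone or with test compound (10 μM) or forskolin (30 μM), then fractionated. Full-length Gli2 was blotted in nuclear (Lamin-A/C control, n = 4) and whole-cell (α-tubulin control, n = 2) fractions. Output was the ratio of normalized nuclear to normalized whole-cell Gli2.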
# [3] = tested on: PKA; assay: Immunostaining of phospho-T197-PKA in NIH3T3 cells; format: cell-based; conditions: SAG 20 nM plus 5 μM compound
# [4] = tested on: primary cilium of NIH3T3 cells; assay: Cilium structure and IFT88 in NIH3T3 cells; format: cell-based
# [5] = tested on: PKA; assay: Western blot of phospho-T197-PKA in NIH3T3 whole cell lysates; format: cell-based; conditions: SAG 20 nM plus 5 μM compound
# In short: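 NIH3T3 cells were left unstimulated or treated with SAG (20 nM), with or without test compound (5 μM). Whole-cell lysates were immunoblotted for phospho-T197 PKA catalytic subunit, with α-tubulin as loading control.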
# [6] = tested on: 442 kinases; assay: Counter-screen, kinase panel
# [7] = tested on: Hh signaling (Shh-Light2 cells); assay: Gli-Luc reporter stimulated with Smo agonist purmorphamine; format: cell-based, mouse; conditions: purmorphamine 3 μM; significant starting at 0.5 μM
# [8] = target: Smo (Homo sapiens, UniProt Q99835); format: binding; conditions: 5 nM BODIPY-cyclopamine; concentrations up to 10 μM
# [9] = target: PDE4D3 (Homo sapiens, UniProt Q08499); assay: PDE dose-response assay, PDE4D3; format: biochemical
# [10] = target: PDE11A4 (Homo sapiens, UniProt Q9HCR9); assay: PDE dose-response assay, PDE11A4; format: biochemical
# [11] = tested on: 21 phosphatases; assay: Counter-screen, phosphatase panel
# [12] = tested on: Hh-target gene Patched (Ptc)-1 expression; assay: Whole-mount in situ hybridization for Ptc1 in zebrafish embryos; format: in vivo; conditions: 1 μM; 12 hpf and 48 hpf
# [13] = tested on: Gli2-driven Gli-Luc activity; assay: Gli-Luc activity in cells transiently overexpressing Gli2; format: cell-based; conditions: transient Gli2 overexpression
# [14] = target: PDE3A (Homo sapiens, UniProt Q14432); assay: PDE dose-response assay, PDE3A; format: biochemical
# [15] = tested on: Hh signaling in Sufu-/- MEFs; assay: Gli1 and Ptc1 mRNA transcripts in Sufu-/- mouse embryonic fibroblasts; format: cell-based; conditions: 10 μM, normalized to GAPDH
# [16] = target: PDE10A2 (Homo sapiens, UniProt Q9Y233); assay: PDE dose-response assay, PDE10A2; format: biochemical
# [17] = tested on: Hh signaling (Shh-Light2 cells); assay: Gli-luciferase reporter in Shh-Light2 cells stimulated with Shh; format: cell-based, mouse; conditions: for Shh-responsive Gli-luciferase reporter activity: stimulated with Shh conditioned medium, significant starting at 1 μM
# In short: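 Mouse Shh-Light2 Gli-responsive luciferase reporter cells were stimulated with Shh conditioned medium and then treated with increasing concentrations of test compound. Luciferase output was read as relative luciferase units (RLU), n = 4 per condition, reported as mean ± SEM with p-values.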
# [18] = tested on: PDE4D3-induced Hh signaling (Shh-Light2 cells); assay: Hh reporter activity in Shh-Light2 cells transfected with PDE4D3; format: cell-based, mouse; conditions: 5 μM
# In short: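 Hh reporter cells were transiently transfected with wild-type PDE4D3, dominant-negative PDE4D3 or empty pCS2 vector as control. Wild-type transfectants received 5 μM test compound. Reporter activity is reported as mean ± SEM and compared with vector control or untreated wild-type transfectants.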
# [19] = tested on: BMP (Bone Morphogenic Protein) signaling; assay: BMP developmental signaling pathway test; format: cell-based
# [20] = tested on: Gli2 ciliary localization in MEFs; assay: Gli2 trafficking to primary cilium in SAG-stimulated MEFs; format: cell-based, mouse; conditions: co-treatment SAG 20 nM and 5 μM compound
# [21] = tested on: PDE super-family members; assay: In vitro PDE activity screen across PDE super-family members; format: biochemical; conditions: 20 μM; PDE4D3 and three other members
# Chain of PDE4D3 (Q08499 1-673 isoform Q08499-2): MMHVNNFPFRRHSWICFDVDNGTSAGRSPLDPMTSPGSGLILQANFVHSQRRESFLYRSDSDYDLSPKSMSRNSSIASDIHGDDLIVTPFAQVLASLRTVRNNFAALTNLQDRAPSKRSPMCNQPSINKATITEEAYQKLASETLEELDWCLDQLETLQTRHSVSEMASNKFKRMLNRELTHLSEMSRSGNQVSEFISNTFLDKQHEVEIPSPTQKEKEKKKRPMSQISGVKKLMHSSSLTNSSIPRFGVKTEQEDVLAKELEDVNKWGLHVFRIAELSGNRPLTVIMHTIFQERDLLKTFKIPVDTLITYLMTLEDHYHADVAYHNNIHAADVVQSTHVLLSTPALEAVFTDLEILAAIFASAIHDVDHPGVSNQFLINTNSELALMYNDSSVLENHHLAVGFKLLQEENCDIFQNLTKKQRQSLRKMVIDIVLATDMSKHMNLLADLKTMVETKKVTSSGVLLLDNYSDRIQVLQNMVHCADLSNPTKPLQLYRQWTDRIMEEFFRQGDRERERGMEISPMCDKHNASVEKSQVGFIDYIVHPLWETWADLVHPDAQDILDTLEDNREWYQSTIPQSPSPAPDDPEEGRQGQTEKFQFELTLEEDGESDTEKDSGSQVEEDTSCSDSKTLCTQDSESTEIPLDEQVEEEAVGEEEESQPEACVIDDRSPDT
# Chain of PDE11A4 (Q9HCR9 whole entry, species assumed): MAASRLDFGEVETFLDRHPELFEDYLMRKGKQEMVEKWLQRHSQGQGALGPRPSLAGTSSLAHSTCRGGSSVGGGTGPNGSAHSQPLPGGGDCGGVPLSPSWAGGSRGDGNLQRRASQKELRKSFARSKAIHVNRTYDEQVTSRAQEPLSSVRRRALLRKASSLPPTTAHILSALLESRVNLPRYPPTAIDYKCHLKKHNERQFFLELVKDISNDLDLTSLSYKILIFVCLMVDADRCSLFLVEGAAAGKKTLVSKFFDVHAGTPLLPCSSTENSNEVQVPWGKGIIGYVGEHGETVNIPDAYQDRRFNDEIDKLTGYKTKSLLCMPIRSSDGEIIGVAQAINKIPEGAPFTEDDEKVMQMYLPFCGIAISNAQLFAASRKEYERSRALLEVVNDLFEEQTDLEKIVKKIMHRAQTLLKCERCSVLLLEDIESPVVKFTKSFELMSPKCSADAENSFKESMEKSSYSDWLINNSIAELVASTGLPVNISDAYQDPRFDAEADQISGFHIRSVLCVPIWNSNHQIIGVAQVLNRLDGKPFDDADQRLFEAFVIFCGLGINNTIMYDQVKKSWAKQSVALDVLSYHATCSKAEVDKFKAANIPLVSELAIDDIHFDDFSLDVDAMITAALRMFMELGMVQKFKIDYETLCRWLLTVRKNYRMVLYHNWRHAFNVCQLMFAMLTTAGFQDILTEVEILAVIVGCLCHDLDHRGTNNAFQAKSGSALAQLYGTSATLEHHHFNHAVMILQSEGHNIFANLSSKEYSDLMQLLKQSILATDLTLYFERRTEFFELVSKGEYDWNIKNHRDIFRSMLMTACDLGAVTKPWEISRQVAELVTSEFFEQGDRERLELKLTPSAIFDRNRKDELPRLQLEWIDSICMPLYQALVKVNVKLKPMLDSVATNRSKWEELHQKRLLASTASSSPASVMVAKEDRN
# Chain of PDE3A (Q14432 whole entry, species assumed): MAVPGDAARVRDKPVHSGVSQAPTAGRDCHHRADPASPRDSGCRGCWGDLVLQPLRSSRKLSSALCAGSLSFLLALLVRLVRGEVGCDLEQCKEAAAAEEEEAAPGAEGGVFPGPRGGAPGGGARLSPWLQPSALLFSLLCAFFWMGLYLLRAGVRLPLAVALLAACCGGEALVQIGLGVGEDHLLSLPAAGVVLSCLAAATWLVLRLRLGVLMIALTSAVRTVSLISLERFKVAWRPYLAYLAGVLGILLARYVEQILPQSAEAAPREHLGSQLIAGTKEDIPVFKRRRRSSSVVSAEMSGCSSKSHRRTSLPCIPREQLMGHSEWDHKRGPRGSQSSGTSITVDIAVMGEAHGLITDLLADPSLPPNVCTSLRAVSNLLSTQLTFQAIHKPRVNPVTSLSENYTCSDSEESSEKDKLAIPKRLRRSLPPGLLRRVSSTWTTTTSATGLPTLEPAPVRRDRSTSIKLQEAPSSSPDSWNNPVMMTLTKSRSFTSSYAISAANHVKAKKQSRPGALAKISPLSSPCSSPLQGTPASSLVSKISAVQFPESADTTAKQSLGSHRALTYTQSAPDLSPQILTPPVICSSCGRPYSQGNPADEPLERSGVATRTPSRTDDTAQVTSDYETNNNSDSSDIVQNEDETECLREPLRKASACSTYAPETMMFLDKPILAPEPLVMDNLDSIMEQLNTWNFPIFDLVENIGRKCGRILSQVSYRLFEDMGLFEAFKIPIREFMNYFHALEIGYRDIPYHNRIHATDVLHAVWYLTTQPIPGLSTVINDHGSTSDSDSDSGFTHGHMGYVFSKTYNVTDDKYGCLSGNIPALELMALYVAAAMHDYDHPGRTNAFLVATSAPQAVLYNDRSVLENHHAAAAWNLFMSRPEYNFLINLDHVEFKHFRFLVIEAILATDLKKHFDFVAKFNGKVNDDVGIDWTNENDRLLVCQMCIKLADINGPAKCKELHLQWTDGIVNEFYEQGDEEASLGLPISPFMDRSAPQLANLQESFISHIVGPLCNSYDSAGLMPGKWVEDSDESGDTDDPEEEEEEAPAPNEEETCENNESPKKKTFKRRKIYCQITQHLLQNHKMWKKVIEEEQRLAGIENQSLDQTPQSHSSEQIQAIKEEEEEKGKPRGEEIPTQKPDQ
# Chain of PDE10A2 (Q9Y233 267-1055, species assumed): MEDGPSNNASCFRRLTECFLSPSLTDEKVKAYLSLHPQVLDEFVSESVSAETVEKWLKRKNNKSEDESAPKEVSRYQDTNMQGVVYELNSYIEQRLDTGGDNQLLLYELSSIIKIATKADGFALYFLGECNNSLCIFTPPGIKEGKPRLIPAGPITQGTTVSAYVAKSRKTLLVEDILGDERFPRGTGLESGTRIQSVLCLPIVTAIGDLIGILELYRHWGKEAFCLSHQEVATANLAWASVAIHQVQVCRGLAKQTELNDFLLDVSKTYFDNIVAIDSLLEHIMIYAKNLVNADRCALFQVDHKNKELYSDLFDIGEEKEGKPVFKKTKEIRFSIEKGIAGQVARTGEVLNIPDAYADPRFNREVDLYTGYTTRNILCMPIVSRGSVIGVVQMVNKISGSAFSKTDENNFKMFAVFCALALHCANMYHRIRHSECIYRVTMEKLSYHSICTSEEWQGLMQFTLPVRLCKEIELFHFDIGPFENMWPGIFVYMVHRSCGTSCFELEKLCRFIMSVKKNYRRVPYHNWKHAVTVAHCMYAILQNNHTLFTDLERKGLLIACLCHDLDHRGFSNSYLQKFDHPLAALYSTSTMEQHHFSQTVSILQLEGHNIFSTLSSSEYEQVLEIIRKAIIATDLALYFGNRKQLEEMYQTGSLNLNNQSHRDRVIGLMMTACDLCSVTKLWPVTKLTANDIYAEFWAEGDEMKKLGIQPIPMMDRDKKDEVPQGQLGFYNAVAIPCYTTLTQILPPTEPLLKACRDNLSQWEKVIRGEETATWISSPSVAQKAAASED
# Chain of Smo (Q99835 28-787): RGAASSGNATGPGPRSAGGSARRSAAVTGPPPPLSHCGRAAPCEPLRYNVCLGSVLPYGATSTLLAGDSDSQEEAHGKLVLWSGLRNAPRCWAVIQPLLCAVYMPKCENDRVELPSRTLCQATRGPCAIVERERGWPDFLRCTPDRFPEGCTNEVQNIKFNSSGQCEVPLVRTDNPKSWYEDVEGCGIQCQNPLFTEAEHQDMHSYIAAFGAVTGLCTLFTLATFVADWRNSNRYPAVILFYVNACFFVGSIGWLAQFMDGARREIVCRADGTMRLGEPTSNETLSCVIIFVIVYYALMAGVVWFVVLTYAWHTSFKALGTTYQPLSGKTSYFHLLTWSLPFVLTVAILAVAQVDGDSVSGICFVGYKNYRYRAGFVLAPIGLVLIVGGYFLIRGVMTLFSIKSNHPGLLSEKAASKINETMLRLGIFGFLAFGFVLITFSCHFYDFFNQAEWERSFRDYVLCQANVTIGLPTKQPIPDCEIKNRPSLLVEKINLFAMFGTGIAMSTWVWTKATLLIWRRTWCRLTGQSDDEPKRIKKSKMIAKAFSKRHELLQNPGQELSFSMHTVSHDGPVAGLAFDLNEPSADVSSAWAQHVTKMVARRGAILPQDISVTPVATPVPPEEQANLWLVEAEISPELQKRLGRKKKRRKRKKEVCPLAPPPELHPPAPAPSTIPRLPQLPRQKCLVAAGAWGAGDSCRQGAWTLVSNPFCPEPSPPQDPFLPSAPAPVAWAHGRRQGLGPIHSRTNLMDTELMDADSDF
structure (smiles),measurement,setting,value
"C=C[C@@]1(C)CC(=O)[C@]2(O)[C@@]3(C)[C@@H](O)CCC(C)(C)[C@@H]3[C@H](O)[C@H](OC(C)=O)[C@@]2(C)O1 [forskolin, reference compound]",Gli3R formation,[1],restored Gli3R formation
same,nuclear accumulation of Gli2FL,[2],inhibited
"C=C(C)Cn1c(SCC(=O)c2cccs2)nc2sc3c(c2c1=O)CCCC3 [eggmanone, 3-(2-methylallyl)-2-((2-oxo-2-(thiophen-2-yl)ethyl)thio)-5,6,7,8-tetrahydrobenzo[4,5]thieno[2,3-d]pyrimidine-4(3H)-one]",phospho-T197-PKA at base of primary cilium / basal body,[3],significant increase in PKA activity at the base of the primary cilium
same,ciliary transport protein IFT88,[4],remained intact
same,cilium structure (Arl13b staining),[4],unaffected
same,p-PKA levels in whole cell lysates,[5],no significant increase
same,inhibition of kinases in panel,[6],≤ 50%
same,purmorphamine-induced Gli-Luc reporter activity,[7],inhibited purmorphamine-induced (3 μM) Gli-Luc reporter activity in a dose-dependent manner
same,Gli3R formation,[1],restored Gli3R formation
same,competition for Smo binding with BODIPY-cyclopamine,[8],failed to compete
same,IC50,[9],0.072 µM
same,selectivity for PDE4D3 over other PDEs,"[9]; versus PDE3A, PDE10A2, PDE11A4",40- to 50 fold
same,IC50,[10],4.08 µM
same,inhibition of phosphatases in panel,[11],≤ 50%
same,"Ptc1 expression in adaxial cells, pectoral fin fields and somites",[12],abrogation of the Hh-target gene Patched (Ptc)-1 expression
same,Gli-Luc activity in cells overexpressing Gli2,[13],retained Gli-Luc activity
same,IC50,[14],3 µM
same,nuclear accumulation of Gli2FL,[2],inhibited
same,Gli1 transcription level,[15],significantly reduced
same,Ptc1 transcription level,[15],significantly reduced
same,IC50,[16],3.05 µM
same,Shh-responsive Gli-luciferase reporter activity,[17],inhibited Hh-inducible Gli-responsive luciferase (Gli-Luc) activity in a dose-dependent manner
same,Hh reporter activity induced by wild type PDE4D3 overexpression,[18],abolished
same,effect on BMP signaling,[19],not perturbed
same,Gli2 localization to primary cilium,[20],properly localized to the proximal tip of the cilium
same,inhibition of PDE activity,[21],≥ 50%
"CC1=C2C[C@H]3[C@@H](CC=C4C[C@@H](O)CC[C@@]43C)[C@@H]2CC[C@]12O[C@@H]1C[C@H](C)CN[C@H]1[C@H]2C [cyclopamine, reference compound]",Gli1 transcription level,[15],no inhibition
same,Ptc1 transcription level,[15],no inhibition
COc1ccc(C2CNC(=O)C2)cc1OC1CCCC1 (stereo not drawn) [rolipram],potency in Gli-Luc reporter assay relative to eggmanone,[17]; stimulated with Shh,lower potency than eggmanone
same,Shh-responsive Gli-luciferase reporter activity,[17],did reduce Hh signaling levels
